Here are results for 34 molecules from ChEMBL document CHEMBL1155364, “Inhibitors of HIV-1 attachment. Part 4: A study of the effect of piperazine substitution patterns on antiviral potency in the context of indole-based derivatives” (Bioorg Med Chem Lett, 2009).

As a reminder, the EC50 is the concentration at which the effect is half-maximal. A low value points to greater potency. What is called CC50 is the concentration at which the toxic effect on the cells reaches its halfway point. A higher CC50 goes with better tolerance by the cells.

Data set [1] deals with Human immunodeficiency virus 1. The experiment in a line: Antiviral activity against HIV1 infected HeLa67 after 3 days by luciferase reporter assay. It counts as functional, organism-based. The conditions noted are these: Human immunodeficiency virus 1, HeLa67, 72 h. A general note: In a reporter assay the amount or activity of a reporter protein is the signal.
Data set [2] is described as follows: Cytotoxicity against human HeLa67 cell after 3 days by XTT assay. It counts as cell-based. The conditions noted are these: HeLa67 cells. Put shortly:
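HeLa67 cells exposed to test compounds in parallel with the antiviral assay; XTT read-out 3 days after compound addition, giving CC50.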
In general terms: Formazan colour is commonly taken as a measure of viable cells.

A short description of data set [3]: Metabolic stability in rat liver microsomes after 10 mins. It counts as ADME, Microsome. The conditions noted are these: read-out: Stability. (In general: Liver microsomes are a subcellular fraction often used to study metabolism.)
The nature of data set [4]: Metabolic stability in human liver microsomes after 10 mins. It counts as ADME, Microsome. The conditions noted are these: read-out: Stability.
A short description of data set [5]: (§1) Permeability across monolayer of human Caco-2 cell. It counts as ADME, cell-based. The conditions noted are these: read-out: permeability.
Data set [6] has as its system Caco-2. The description is as §1. It counts as ADME, cell-based.

The structures appear in SMILES notation.

In the case of `O=C(NC1CCCC(NC(=O)c2ccccc2)C1)C(=O)c1c[nH]c2cccc(F)c12` (stereo not drawn), the concentration for a half-maximal effect (EC50) in data set [1] is greater than 50 µM. In data set [2], the CC50 at 72 h is greater than 300 µM.

With `O=C(C(=O)N1CCN(C(=O)c2ccccc2)CC1)c1c[nH]c2cccc(F)c12`, the remaining at 10 min in data set [3] was determined as 51%; in data set [4], 98%. In addition, in data set [5], the Papp turned out to be 4.7 ×10⁻⁶ cm/s.

Consider `CC(C)CC1CN(C(=O)c2ccccc2)CCN1C(=O)C(=O)c1c[nH]c2cccc(F)c12` (stereo not drawn), for which the remaining at 10 min in data set [3] was determined as 7%; in data set [4], 38%. Further, the Papp in data set [5] turned out to be 17.1 ×10⁻⁶ cm/s.

Molecule `O=C(C(=O)N1CC2CC1CN2C(=O)c1ccccc1)c1c[nH]c2cccc(F)c12` (stereo not drawn) gave an EC50 in data set [1] greater than 50 µM. The molecule also gave a CC50 at 72 h in data set [2] greater than 300 µM.

`CCC1CN(C(=O)C(=O)c2c[nH]c3cccc(F)c23)CCN1C(=O)c1ccccc1` (stereo not drawn): the remaining at 10 min in data set [3] is 25%; in data set [4] it was 63%. In addition, the Papp in data set [5] came to 17.1 ×10⁻⁶ cm/s.

In turn, `O=C(NCCNC(=O)c1ccccc1)C(=O)c1c[nH]c2cccc(F)c12` showed an EC50 in data set [1] greater than 50 µM. In data set [2], this molecule registered a CC50 at 72 h greater than 300 µM.

`COc1cccc2[nH]cc(C(=O)C(=O)N3CCN(C(=O)c4ccccc4)C[C@@H]3C)c12`: the remaining at 10 min was determined as 75% in data set [3] and 98% in data set [4]. Moreover, the permeability result in data set [6] is recorded as “Not Active”.

For the molecule `O=C(NCCCNC(=O)c1ccccc1)C(=O)c1c[nH]c2cccc(F)c12`, in data set [1], the EC50 was greater than 50 µM. Besides, the CC50 at 72 h in data set [2] is greater than 300 µM.

In the case of `CC1CN(C(=O)C(=O)c2c[nH]c3cccc(F)c23)CCN1C(=O)c1ccccc1` (stereo not drawn), the remaining at 10 min in data set [3] was 32%; in data set [4] it was 100%. Further, the Papp in data set [5] was found to be 3.6 ×10⁻⁶ cm/s.

As for `CCCCCC1CN(C(=O)c2ccccc2)CCN1C(=O)C(=O)c1c[nH]c2cccc(F)c12` (stereo not drawn), the remaining at 10 min in data set [3] came to 0%; in data set [4] it was 29%. The Papp in data set [5] came out at 15.4 ×10⁻⁶ cm/s.

In the case of `CC(C)C1CN(C(=O)C(=O)c2c[nH]c3cccc(F)c23)CCN1C(=O)c1ccccc1` (stereo not drawn), the remaining at 10 min in data set [3] amounted to 39%; in data set [4], 63%. The Papp in data set [5] was found to be 16.1 ×10⁻⁶ cm/s.

As to `O=C(N[C@H]1CCCC[C@H]1NC(=O)c1ccccc1)C(=O)c1c[nH]c2cccc(F)c12` (relative stereo), the EC50 in data set [1] turned out to be 30.5 µM. In addition, in data set [2], the midpoint of cytotoxicity, the CC50 at 72 h, lay at 65 µM.

Turning to `C[C@@H]1CN(C(=O)c2ccccc2)CCN1C(=O)C(=O)c1c[nH]c2cccc(F)c12`, the remaining at 10 min amounted to 2% in data set [3] and 74% in data set [4]. Besides, the Papp in data set [5] amounted to 5.4 ×10⁻⁶ cm/s.

In the case of `CC(C)CC1CN(C(=O)C(=O)c2c[nH]c3cccc(F)c23)CCN1C(=O)c1ccccc1` (stereo not drawn), the remaining at 10 min in data set [3] came out at 13%; in data set [4], 35%. For the same molecule, in data set [5], the Papp was found to be 19 ×10⁻⁶ cm/s.

`O=C(C(=O)N1CCCN(C(=O)c2ccccc2)CC1)c1c[nH]c2cccc(F)c12` gave an EC50 in data set [1] greater than 50 µM. Besides, in data set [2], the CC50 at 72 h was greater than 300 µM.

`CC(C)(C)C1CN(C(=O)C(=O)c2c[nH]c3cccc(F)c23)CCN1C(=O)c1ccccc1` (stereo not drawn): the remaining at 10 min in data set [3] came to 44%; in data set [4], 58%. The Papp in data set [5] worked out at 19 ×10⁻⁶ cm/s.

Turning to `COc1cccc2[nH]cc(C(=O)C(=O)N3CCN(C(=O)c4ccccc4)CC3)c12`, the values for the remaining at 10 min in data set [3] and in data set [4] were 88% and 100%, respectively. The Papp in data set [5] was 4.3 ×10⁻⁶ cm/s.

With `O=C(N[C@H]1CCCC[C@@H]1NC(=O)c1ccccc1)C(=O)c1c[nH]c2cccc(F)c12` (relative stereo), in data set [1], the EC50 is greater than 50 µM. Moreover, the CC50 at 72 h in data set [2] is greater than 300 µM.

Turning to `CCCC1CN(C(=O)c2ccccc2)CCN1C(=O)C(=O)c1c[nH]c2cccc(F)c12` (stereo not drawn), the remaining at 10 min in data set [3] was 11%; in data set [4], 52%. The Papp in data set [5] was determined as 17.2 ×10⁻⁶ cm/s.

Take `CN(CCN(C)C(=O)c1ccccc1)C(=O)C(=O)c1c[nH]c2cccc(F)c12`: the EC50 in data set [1] was greater than 50 µM. The CC50 at 72 h in data set [2] was greater than 300 µM.

For the molecule `CN(CCCN(C)C(=O)c1ccccc1)C(=O)C(=O)c1c[nH]c2cccc(F)c12`, the EC50 in data set [1] is greater than 50 µM. The molecule also registered a CC50 at 72 h in data set [2] greater than 300 µM.

In the case of `CCCC1CN(C(=O)C(=O)c2c[nH]c3cccc(F)c23)CCN1C(=O)c1ccccc1` (stereo not drawn), the values for the remaining at 10 min in data set [3] and in data set [4] were 25% and 50%, respectively. For the same molecule, the Papp in data set [5] is 15.4 ×10⁻⁶ cm/s.

Take `C[C@@H]1CN(C(=O)c2ccccc2)C[C@H](C)N1C(=O)C(=O)c1c[nH]c2cccc(F)c12`: the remaining at 10 min in data set [3] turned out to be 2%; in data set [4], 55%. The Papp in data set [5] was less than 1.5 ×10⁻⁶ cm/s.

On to `CCCCCC1CN(C(=O)C(=O)c2c[nH]c3cccc(F)c23)CCN1C(=O)c1ccccc1` (stereo not drawn), for which the remaining at 10 min in data set [3] came out at 3%; in data set [4], 45%. Besides, the Papp in data set [5] is 6.9 ×10⁻⁶ cm/s.

In the case of `C[C@@H]1CN(C(=O)c2ccccc2)[C@@H](C)CN1C(=O)C(=O)c1c[nH]c2cccc(F)c12`, the remaining at 10 min in data set [3] was 0%; in data set [4], 43%. For the same molecule, in data set [5], the Papp was determined as 5 ×10⁻⁶ cm/s.

In the case of `CC1CN(C(=O)c2ccccc2)CCN1C(=O)C(=O)c1c[nH]c2cccc(F)c12` (stereo not drawn), the values for the remaining at 10 min in data set [3] and in data set [4] were 12% and 82%, respectively. Moreover, the Papp in data set [5] came to 7.2 ×10⁻⁶ cm/s.

For `CC(C)(C)C1CN(C(=O)c2ccccc2)CCN1C(=O)C(=O)c1c[nH]c2cccc(F)c12` (stereo not drawn), the remaining at 10 min came out at 49% in data set [3] and 68% in data set [4]. In data set [5], the Papp was 17 ×10⁻⁶ cm/s.

Take `CCC1CN(C(=O)c2ccccc2)CCN1C(=O)C(=O)c1c[nH]c2cccc(F)c12` (stereo not drawn): the remaining at 10 min in data set [3] was 8%; in data set [4], 55%. Moreover, in data set [5], the Papp is 15 ×10⁻⁶ cm/s.

For `C[C@H]1CN(C(=O)c2ccccc2)CCN1C(=O)C(=O)c1c[nH]c2cccc(F)c12`, the values for the remaining at 10 min in data set [3] and in data set [4] were 32% and 85%, respectively. For the same molecule, in data set [5], the Papp stood at 8.8 ×10⁻⁶ cm/s.

For the molecule `COc1cccc2[nH]cc(C(=O)C(=O)N3CCN(C(=O)c4ccccc4)C[C@H]3C)c12`, the values for the remaining at 10 min in data set [3] and in data set [4] were 56% and 84%, respectively. In addition, the Papp in data set [5] was found to be 4.6 ×10⁻⁶ cm/s.

For the molecule `CC(C)C1CN(C(=O)c2ccccc2)CCN1C(=O)C(=O)c1c[nH]c2cccc(F)c12` (stereo not drawn), the remaining at 10 min in data set [3] worked out at 31%; in data set [4], 59%. In addition, the Papp in data set [5] was 16.5 ×10⁻⁶ cm/s.

With `C[C@@H]1CN(C(=O)C(=O)c2c[nH]c3cccc(F)c23)C[C@H](C)N1C(=O)c1ccccc1`, the figures for the remaining at 10 min in data set [3] and in data set [4] were 16% and 69%, respectively. The Papp in data set [5] is 7.3 ×10⁻⁶ cm/s.

For `C[C@@H]1CN(C(=O)c2ccccc2)[C@H](C)CN1C(=O)C(=O)c1c[nH]c2cccc(F)c12` (relative stereo), the remaining at 10 min in data set [3] came to 59%; in data set [4], 76%. The Papp in data set [5] was 9.6 ×10⁻⁶ cm/s.

Regarding `COc1cccc2[nH]cc(C(=O)C(=O)N3CCN(C(=O)c4ccccc4)CC3C)c12` (stereo not drawn), the results for the remaining at 10 min in data set [3] and in data set [4] were 72% and 84%, respectively. Further, the permeability result in data set [6] is on record as “Not Active”.
